{"source": "ChEMBL document CHEMBL5331128", "about": "“Alicyclic Ring Size Variation of 4-Phenyl-2-naphthoic Acid Derivatives as P2Y14 Receptor Antagonists” (J Med Chem, 2023)", "key": {"[1]": {"test": "Protein binding in mouse plasma assessed as bound fraction", "format": "ADME, cell-free"}, "[2]": {"test_system": "Mus musculus", "test": "Anti-asthmatic activity against OVA/Aspergillus-sensitized protease-mediated C57BL/6J mouse model allergic asthma assessed as reduction in neutrophils in BAL fluid at 10 mg/kg,ip followed by 0.5 hrs OVA challenge and measured after 48 hrs", "format": "functional, organism-based", "details": "time 48.5 hrs"}, "[3]": {"test": "Protein binding in human plasma assessed as bound fraction", "format": "ADME, cell-free"}, "[4]": {"test": "Stability in human plasma assessed as parent compound remaining at 1 uM and measured at 120 mins by LC-MS/MS analysis", "format": "ADME, cell-free", "details": "2 h", "method_in_brief": "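Plasma from human, rat and mouse; percent parent remaining at 120 min.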"}, "[5]": {"test": "Microsomal stability in rat liver microsomes assessed as half life", "format": "ADME, Microsome"}}, "note": "The source made the active and inactive calls. No cut-off for these calls is given here.", "data": [{"smiles": "O=C(O)c1cc(-c2ccc([C@]3(O)[C@@H]4CNC[C@H]3C4)cc2)c2ccc(-c3ccc(C(F)(F)F)cc3)cc2c1", "values": [{"measurement": "PPB", "setting": "[1]", "result": 99.86, "unit": "%"}, {"measurement": "Activity", "setting": "[2]", "result": "inactive"}, {"measurement": "PPB", "setting": "[3]", "result": 99.3, "unit": "%"}, {"measurement": "Stability", "setting": "[4]", "result": 91.1, "unit": "%"}, {"measurement": "t1/2", "setting": "[5]", "result": 5.7, "unit": "h"}]}]}
